Data taken from ChEMBL document CHEMBL1124962, “Synthesis and structure-affinity of a series of 7 alpha-undecylestradiol derivatives: a potential vector for therapy and imaging of estrogen-receptor-positive cancers” (J Med Chem, 1990).

Assays:
[1] = molecular target: T1, Estrogen receptor (Bos taurus) (UniProt Q9XSB5+P49884); assay: Ratio of displacement of 17-beta-[3H]-estradiol from calf uterine estrogen receptor compared to 17-beta-estradiol after 12 hr incubation; assay type: protein assay
How it was run: (§1)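 Calf uterine cytosol (105000g, 60 min, 4 °C spin of homogenate in 5 mM sodium phosphate pH 7.5, 10 mM monothioglycerol, 10% glycerol; 0.68 mg protein in final mix) incubated at 4 °C without DMF with 10⁻⁹ M 17β-[³H]estradiol and nine competitor concentrations (3 × 10⁻¹²–10⁻⁶ M), triplicates. Dextran-coated charcoal separation, supernatant counted. RBA = IC50 ratio of estradiol to competitor ×100, mean of ≥3 experiments.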

[2] = molecular target: T1, Estrogen receptor (Bos taurus); assay: Ratio of displacement of 17-beta-[3H]-estradiol from calf uterine estrogen receptor compared to 17-beta-estradiol after 20 hr incubation; assay type: protein assay; how it was run: as §1

| SMILES | relative binding affinity (RBA) [1] | relative binding affinity (RBA) [2] |
| --- | --- | --- |
| C[C@]12CC[C@@H]3c4ccc(O)cc4C[C@@H](CCCCCCCCCCCO)[C@H]3[C@@H]1CC[C@@H]2O | 2.9 | 2 |
| C[C@]12CC[C@@H]3c4ccc(O)cc4C[C@@H](CCCCCCCCCCCOc4ccccc4)[C@H]3[C@@H]1CC[C@@H]2O | 0.1 | 0.1 |
| C[C@]12CC[C@@H]3c4ccc(O)cc4C[C@@H](CCCCCCCCCCCI)[C@H]3[C@@H]1CC[C@@H]2O | 0.04 | 0.1 |
| C[C@]12CC[C@@H]3c4ccc(O)cc4C[C@@H](CCCCCCCCCCCCl)[C@H]3[C@@H]1CC[C@@H]2O | 0.7 | 0.7 |
| C[C@]12CC[C@@H]3c4ccc(O)cc4C[C@@H](CCCCCCCCCCCF)[C@H]3[C@@H]1CC[C@@H]2O | 1.3 | 1.5 |
| C=CCCCCCCCCC[C@@H]1Cc2cc(O)ccc2[C@H]2CC[C@]3(C)[C@@H](O)CC[C@H]3[C@H]12 | 0.09 | 0.09 |
| C[C@]12CC[C@@H]3c4ccc(O)cc4C[C@@H](CCCCCCCCCCCOc4ccc(I)cc4)[C@H]3[C@@H]1CC[C@@H]2O | 0.1 | 0.09 |
| C[C@]12CC[C@@H]3c4ccc(O)cc4C[C@@H](CCCCCCCCCCCBr)[C@H]3[C@@H]1CC[C@@H]2O | 0.05 | 0.2 |
| C[C@]12CC[C@@H]3c4ccc(O)cc4CC[C@H]3[C@@H]1C[C@@H](I)[C@@H]2O | 22.1 | 27.1 |
